Experimental findings from ChEMBL document CHEMBL1817612, “Inhibitory potential of chemical substitutions at bioinspired sites of β-D-galactopyranose on neoglycoprotein/cell surface binding of two classes of medically relevant lectins” (Bioorg Med Chem, 2011) are described below.

Activity calls are given as the source filed them. The rule behind the calls is not given here.

The target in series [1] is Galectin-9 (Homo sapiens) (UniProt O00182). Nature of the series: Inhibition of galectin-9 binding to biotinylated lectin at cell surface of human SW480 cells at 2 mM by fluorometric analysis. It counts as cell-based. An outline of the steps: (§1)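 Biotinylated recombinant galectin-8 (1 µg/ml) or galectin-9 (40 µg/ml) was bound to 5 × 10⁴ SW480 cells per assay, with or without compound at 2 mM. Lactose was run in parallel. Staining via a fluorescent second-step reagent was quantified as percent positive cells and mean fluorescence intensity. Controls were omission of lectin and non-cognate sugars.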

Series [2] concerns the target Galectin-8 (Homo sapiens) (UniProt O00214). Nature of the series: (§2) Inhibition of galectin-8 binding to biotinylated lectin at cell surface of human SW480 cells at 2 mM by fluorometric analysis. It counts as cell-based. In outline: as §1
In series [3] the target is Galectin-3 (Homo sapiens) (UniProt P17931). Nature of the series: Inhibition of galectin-3 binding to biotinylated lectin at cell surface of human Jurkat T-cells at 2 mM by fluorometric analysis. It counts as cell-based. An outline of the steps:
(§3)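 Recombinant biotinylated galectin-3, at a concentration set by titration, was bound to 5 × 10⁴ Jurkat or SW480 cells per assay, with or without compound. Lactose was run in parallel as reference. A fluorescent second-step reagent gave percent positive cells and mean fluorescence intensity by flow cytometry. Negative controls omitted labeled lectin, and non-cognate sugars served as osmolarity controls.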

Series [4] has the same target. Nature of the series: Inhibition of galectin-3 binding to biotinylated lectin at cell surface of human SW480 cells at 100 uM by fluorometric analysis. It counts as cell-based. An outline of the steps: as §3
The target is the same in series [5]. Nature of the series: Inhibition of galectin-3 binding to biotinylated lectin at cell surface of human Jurkat T-cells at 100 uM by fluorometric analysis. It counts as cell-based. An outline of the steps: as §3
Series [6] in a line: Cytotoxicity against human SW480 cells assessed as growth inhibition at 5 mM after 48 hrs by MTT assay. It counts as cell-based. The following applies: read-out: GI. An outline of the steps:
(§4)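 SW480 human colon adenocarcinoma cell aliquots were cultured 48 h with no addition (control) or with test compound added to the medium at 1, 2, 5 or 10 mM. Galactose and lactose were run as controls. Growth was read spectrophotometrically with MTT (0.5 mg/ml) and expressed relative to the untreated control. Triplicates were run in three independent series.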
In general terms: Formazan colour is commonly taken as a measure of viable cells.

A further series deals with SW480. Nature of the series: (§5) Cytotoxicity against human SW480 cells assessed as cell viability at 2 mM after 48 hrs by MTT assay. As to conditions: sw480, 48 h, 2000 µM. It counts as cell-based. In outline: as §4
The test system of another series is Viscum album. Nature of the series: Ratio IC50 for lactose to compound for Viscum album agglutinin binding to biotinylated neoglycoprotein with p-isothiocyanatophynyl lactoside assessed as lectin-neoglycoprotein complex formation after 1 hr by spectrophotometric analysis. In outline: (§6)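 Lactosylated BSA (p-isothiocyanatophenyl lactoside, about 26 sugars per carrier) was adsorbed to wells from PBS overnight at 4 °C. Biotinylated lectin, at a concentration from titration, was incubated 1 h at 37 °C with up to nine compound concentrations. Bound lectin was read spectrophotometrically. Glycocluster concentration was normalized to sugar content, and lactose served as internal reference. Triplicates were run in up to five series.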

Series [7] in a line: Cytotoxicity against human SW480 cells assessed as growth inhibition at 1 mM after 48 hrs by MTT assay. It counts as cell-based. As to conditions: read-out: GI. An outline of the steps:
as §4

Series [8] concerns the target Galectin-3 (Homo sapiens) (UniProt P17931). Nature of the series: Ratio IC50 for lactose to compound for galectin-3 binding to biotinylated neoglycoprotein with p-isothiocyanatophynyl lactoside assessed as lectin-neoglycoprotein complex formation after 1 hr by spectrophotometric analysis. An outline of the steps:
as §6

The subject of series [9] is Jurkat. Nature of the series: Inhibition of Viscum album agglutinin binding to biotinylated lectin at cell surface of human Jurkat T-cells at 1 mM by fluorometric analysis. It counts as cell-based. In outline: (§7)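 Biotinylated mistletoe lectin (VAA, purified from dried leaves on lactosylated Sepharose) was bound to 5 × 10⁴ Jurkat cells per assay at 2.5 µg/ml, with or without compound. Staining was detected with a fluorescent second-step reagent by flow cytometry, as percent positive cells and mean fluorescence intensity. Controls were lactose/galactose, non-cognate sugars for osmolarity, and omission of labeled lectin.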

In series [10] the target is T1, Galectin-8 (Homo sapiens) (UniProt O00214).
T1 sequence (whole entry): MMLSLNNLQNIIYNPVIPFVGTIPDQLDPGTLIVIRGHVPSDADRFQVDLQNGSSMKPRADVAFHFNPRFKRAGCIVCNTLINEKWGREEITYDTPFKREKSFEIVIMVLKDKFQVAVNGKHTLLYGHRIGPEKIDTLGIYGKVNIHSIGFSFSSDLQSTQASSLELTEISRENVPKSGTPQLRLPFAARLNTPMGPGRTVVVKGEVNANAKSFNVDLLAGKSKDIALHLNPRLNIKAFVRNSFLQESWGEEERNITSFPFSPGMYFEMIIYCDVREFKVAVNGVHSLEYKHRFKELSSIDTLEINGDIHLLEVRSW
Described as §2. It counts as cell-based. In outline:
as §1
This is another data set of the same source.

Series [11] addresses T1, Galectin-8 (Homo sapiens). Nature of the series: Ratio IC50 for lactose to compound for galectin-8 binding to biotinylated neoglycoprotein with p-isothiocyanatophynyl lactoside assessed as lectin-neoglycoprotein complex formation after 1 hr by spectrophotometric analysis. In outline: as §6
For series [12], the target named is Galectin-9 (Homo sapiens) (UniProt O00182). Nature of the series: Ratio IC50 for lactose to compound for galectin-9 binding to biotinylated neoglycoprotein with p-isothiocyanatophynyl lactoside assessed as lectin-neoglycoprotein complex formation after 1 hr by spectrophotometrically relative to lactose. An outline of the steps:
as §6

Series [13] relates to Jurkat. Nature of the series: Inhibition of Viscum album agglutinin binding to biotinylated lectin at cell surface of human Jurkat T-cells at 2.5 ug/ml by fluorometric analysis. It counts as cell-based. In outline: as §7
The target in series [14] is Galectin-1 (Homo sapiens) (UniProt P09382). Nature of the series: Ratio IC50 for lactose to compound for galectin-1 binding to biotinylated neoglycoprotein with p-isothiocyanatophynyl lactoside assessed as lectin-neoglycoprotein complex formation after 1 hr by spectrophotometric analysis. An outline of the steps:
as §6

The target of series [15] is Galectin-3 (Homo sapiens) (UniProt P17931). Nature of the series: Inhibition of galectin-3 binding to biotinylated lectin at cell surface of human Jurkat T-cells at 1 mM by fluorometric analysis relative to lactose. It counts as cell-based. An outline of the steps: as §3
Series [16] shares this target. Nature of the series: Inhibition of galectin-3 binding to biotinylated lectin at cell surface of human Jurkat T-cells at 15 uM by fluorometric analysis. It counts as cell-based. In outline:
as §3

Series [17] has the same target. Nature of the series: Inhibition of galectin-3 binding to biotinylated lectin at cell surface of human SW480 cells at 15 uM by fluorometric analysis. It counts as cell-based. In outline: as §3
A short description of series [18]: as §5. As to conditions: SW480 cells, read-out: GI. It counts as cell-based. An outline of the steps:
as §4

Galectin-9 (Homo sapiens), sequence (O00182 whole entry): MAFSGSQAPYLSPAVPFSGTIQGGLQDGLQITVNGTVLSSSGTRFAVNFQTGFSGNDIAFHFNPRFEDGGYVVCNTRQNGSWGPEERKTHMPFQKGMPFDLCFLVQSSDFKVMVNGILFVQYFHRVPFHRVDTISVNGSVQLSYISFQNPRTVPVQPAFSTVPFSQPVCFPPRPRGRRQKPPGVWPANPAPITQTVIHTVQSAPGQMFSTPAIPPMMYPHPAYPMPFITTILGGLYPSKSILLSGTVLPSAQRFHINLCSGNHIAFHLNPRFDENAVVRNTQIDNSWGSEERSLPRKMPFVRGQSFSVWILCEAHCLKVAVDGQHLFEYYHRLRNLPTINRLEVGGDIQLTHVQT
Galectin-3 (Homo sapiens), sequence (P17931 whole entry): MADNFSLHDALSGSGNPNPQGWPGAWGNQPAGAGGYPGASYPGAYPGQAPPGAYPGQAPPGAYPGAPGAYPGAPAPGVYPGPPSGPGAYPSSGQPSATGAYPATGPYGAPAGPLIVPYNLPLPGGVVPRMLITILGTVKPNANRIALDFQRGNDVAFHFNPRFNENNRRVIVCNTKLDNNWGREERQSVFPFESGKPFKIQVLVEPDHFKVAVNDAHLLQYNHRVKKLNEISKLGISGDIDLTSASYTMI
Galectin-1 (Homo sapiens), sequence (P09382 whole entry): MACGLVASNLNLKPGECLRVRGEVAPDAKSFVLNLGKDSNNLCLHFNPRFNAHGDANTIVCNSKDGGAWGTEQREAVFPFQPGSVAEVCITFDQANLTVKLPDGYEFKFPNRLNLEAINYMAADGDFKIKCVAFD

With LACTOSE, ANHYDROUS, the inhibition entry in series [1], in series [2], in series [4] and in series [5] was “Active” in each case. Also, the inhibition entry in [3] was “inactive”.
Consider `C/C=C/[C@@H]1O[C@H](CO)[C@H](O)[C@H](O)[C@H]1O`, for which, in series [6], the inhibition at 48 h, 5000 µM was 50%. Moreover, in the series on SW480, the Activity entry is “Non-toxic”.
Take `OC[C@@H]1O[C@H](C/C=C/c2cccc(/C=C/C[C@@H]3O[C@H](CO)[C@H](O)[C@H](O)[C@H]3O)c2)[C@@H](O)[C@H](O)[C@@H]1O`: in the series with Viscum album, the Ratio IC50 turned out to be 1.9.
As for `C#CCO[C@H]1[C@@H](O)[C@@H](CO)O[C@@H](Sc2ccccc2C(=O)OC)[C@@H]1O`, the inhibition at 48 h, 1000 µM in [7] stood at 10%. For the same compound, the Ratio IC50 in [8] was 1.8.
For the compound `COc1ccc(C(=O)Nc2nc(C)c([C@@H]3O[C@H](CO)[C@H](O)[C@H](O)[C@H]3O)s2)cc1`, the inhibition at 48 h, 5000 µM in [6] amounted to 50%. Besides, the Activity result in the series on SW480 was “Non-toxic”.
On to `Cc1nc(NC(=O)c2ccccc2)sc1[C@@H]1O[C@H](CO)[C@H](O)[C@H](O)[C@H]1O`, for which the figures for the Ratio IC50 (in series [8]; in the series with Viscum album) were 1.3 and 1.2, respectively. Further, the inhibition entry in the series with Jurkat [9] is “Active”.
`CC(C)(C)C(=O)c1cc(CO[C@@H]2O[C@H](CO)[C@H](O[C@@H]3O[C@H](CO)[C@H](O)[C@H](O)[C@H]3O)[C@H](O)[C@H]2O)on1`: the inhibition result in [1] and in series [10] was “Active” throughout. The figures for the Ratio IC50 in series [8], in series [11] and in series [12] were 1.6, 2.2 and 1.7, respectively.
For the compound `O=C(CCSCCC(F)(F)C(F)(F)C(F)(F)C(F)(F)C(F)(F)C(F)(F)C(F)(F)C(F)(F)F)NC(CO[C@@H]1O[C@H](CO)[C@H](O)[C@H](O)[C@H]1O)(CO[C@@H]1O[C@H](CO)[C@H](O)[C@H](O)[C@H]1O)CO[C@@H]1O[C@H](CO)[C@H](O)[C@H](O)[C@H]1O`, the inhibition entry (in series [1]; with Jurkat [13]; in [10]) was “Active” each time. In addition, the Ratio IC50 in series [14] is 1.8; in [8], 6.2; in series [11], 4.6; in the series on Viscum album, 2.2; in series [12] it was 5.1. Besides, the fold change (FC) in [15] stood at 7.
For the compound `C=C(C[C@@H]1O[C@H](CO)[C@H](O)[C@H](O)[C@H]1O)c1cccc([N+](=O)[O-])c1`, in series [3], the inhibition result is “inactive”.
Take `O=S(=O)(O)OCc1cn([C@H]2[C@@H](O)[C@@H](CO)O[C@@H](Sc3nc4ccccc4s3)[C@@H]2O)nn1`: the Ratio IC50 in series [12] is 1.4.
Take `O=C(NCc1cn([C@@H]2O[C@H](CO)[C@H](O[C@@H]3O[C@H](CO)[C@H](O)[C@H](O)[C@H]3O)[C@H](O)[C@H]2O)nn1)c1cc(C(=O)NCc2cn([C@@H]3O[C@H](CO)[C@H](O[C@@H]4O[C@H](CO)[C@H](O)[C@H](O)[C@H]4O)[C@H](O)[C@H]3O)nn2)cc(C(=O)NCc2cn([C@@H]3O[C@H](CO)[C@H](O[C@@H]4O[C@H](CO)[C@H](O)[C@H](O)[C@H]4O)[C@H](O)[C@H]3O)nn2)c1`: the inhibition result (in series [1]; in the series with Jurkat [13]; in series [10]; in [16]; in series [17]) was “Active” throughout. Besides, the inhibition at 48 h, 1000 µM in series [7] stood at 75%. In addition, the Ratio IC50 was found to be 8.4 in [8], 6.9 in series [11], 6.2 with Viscum album and 7.7 in [12]. Also, the fold change (FC) in [15] is 7. Also, the inhibition at 48 h, 2000 µM in series [18] was 58%.
`Cc1nc(NS(=O)(=O)c2ccc3ccccc3c2)sc1[C@@H]1O[C@H](CO)[C@H](O)[C@H](O)[C@H]1O`: the inhibition at 48 h, 5000 µM in series [6] was 50%. Further, the Activity result in the series with SW480 is “Non-toxic”.
Turning to `O=C(O)c1cn([C@H]2[C@@H](O)[C@@H](CO)O[C@@H](Sc3nc4ccccc4s3)[C@@H]2O)nn1`, the inhibition at 48 h, 1000 µM in series [7] worked out at 70%. The Ratio IC50 in series [8] came out at 1.4. Moreover, the inhibition at 48 h, 2000 µM in [18] came out at 40%.
As for `Cc1nc(NC(=O)Cc2ccccc2)sc1[C@@H]1O[C@H](CO)[C@H](O)[C@H](O)[C@H]1O`, the Ratio IC50 turned out to be 1.1 in [8] and 1.3 with Viscum album. Also, in the series on Jurkat [9], the inhibition result was “Active”.
